Test results from ChEMBL document CHEMBL3414536 (Eur J Med Chem, 2015).

Experiments:
[1] = Cytotoxicity against human U373 cells by MTT assay; format: functional, cell-based, U-373MG ATCC; conditions: U373 MG
Method in brief: (§1)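 Human cancer cell lines were cultured for three days with or without compound at 10 nM to 100 µM and read by MTT colorimetric assay. IC50 is the concentration reducing global growth by 50% relative to untreated controls.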

[2] = test system: SK-MEL-28; assay: Cytotoxicity against human SK-MEL-28 cells by MTT assay; format: functional, cell-based; method in brief: as §1
[3] = test system: T98G; assay: Cytotoxicity against human T98G cells by MTT assay; format: functional, cell-based; method in brief: as §1
[4] = test system: A549; assay: Cytotoxicity against human A549 cells by MTT assay; format: functional, cell-based; method in brief: as §1
[5] = Aqueous solubility of the compound; format: physicochemical; conditions: buffer
Method in brief: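 Solubility measured at pH 7.4, room temperature, by a previously described protocol; reported in µg/ml.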

[6] = test system: Hs 683; assay: Cytostatic activity against human Hs683 cells after 72 hrs by videomicroscopy; format: functional, cell-based; conditions: Hs 683, 72 h
[7] = Cytotoxicity against human Hs683 cells by MTT assay; format: functional, cell-based; conditions: Hs 683; method in brief: as §1
[8] = test system: SK-MEL-28; assay: Cytostatic activity against human SK-MEL-28 cells after 72 hrs by videomicroscopy; format: functional, cell-based; conditions: SK-MEL-28, 72 h
[9] = Cytostatic activity against human U373 cells after 72 hrs by videomicroscopy; format: functional, cell-based, U-373MG ATCC; conditions: U373 MG

| SMILES | IC50 [1] | IC50 [2] | IC50 [3] | IC50 [4] | solubility ([5]; read-out: solubility) | IC50 [6] | IC50 [7] | also measured |
| --- | --- | --- | --- | --- | --- | --- | --- | --- |
| CCCn1c2cc(OCCC(C)C)ccc2c2cc[n+](CC)c(C)c21.[Br-] | 600 nM | 1000 nM | 900 nM | 200 nM | 186 µg/mL | 1000 nM | 90 nM | IC50 [8]: 1000 nM; IC50 [9]: 1000 nM |
| Cc1c2c(cc[n+]1Cc1ccccc1)c1ccc(OCCC(C)C)cc1n2CCC(C)C |  |  |  |  |  | 3100 nM |  |  |
| Cc1c2c(cc[n+]1Cc1ccccc1)c1ccc(OCC3CCCCC3)cc1n2CC1CCCCC1.[Br-] |  |  |  |  | < 1.7 µg/mL | 400 nM |  |  |
| CCCn1c2cc(OCc3ccccc3)ccc2c2cc[n+](CC)c(C)c21.[Br-] | 22000 nM | 4000 nM | 11000 nM | 2000 nM | 207 µg/mL |  | 3000 nM |  |
| Cc1c2c(cc[n+]1Cc1ccccc1F)c1ccc(OCc3ccccc3)cc1n2Cc1ccccc1 |  |  |  |  |  | 400 nM |  |  |
| Cc1c2c(cc[n+]1Cc1ccc(F)cc1)c1ccc(OCc3cccc(F)c3)cc1n2Cc1cccc(F)c1.[Br-] |  |  |  |  |  |  |  | solubility [5]: 2.4 µg/mL |
| Cc1c2c(cc[n+]1CCC(C)C)c1ccc(OCCC(C)C)cc1n2CCc1nnn[nH]1 |  | > 100000 nM |  | > 100000 nM |  |  | > 100000 nM |  |
| CCCOc1ccc2c3cc[n+](CC)c(C)c3n(CCC)c2c1.[Br-] | 35000 nM | 8000 nM | 22000 nM | 700 nM | 174 µg/mL |  | 2000 nM |  |
| Cc1c2c(cc[n+]1CCC(C)C)c1ccc(OCCO)cc1n2CCO.[Br-] | > 100000 nM | > 100000 nM |  | > 100000 nM | > 219 µg/mL |  | > 100000 nM |  |
| Cc1nccc2c3ccc(OCc4cccc(F)c4)cc3n(Cc3cccc(F)c3)c12 |  |  |  |  |  | 17000 nM |  |  |
| Cc1c2c(cc[n+]1CCC(C)C)c1ccc(OCc3ccccc3)cc1n2Cc1ccccc1 |  |  |  |  |  | 400 nM |  |  |
| Cc1c2c(cc[n+]1CC(=O)c1ccccc1)c1ccc(OCc3ccccc3)cc1n2Cc1ccccc1 |  |  |  |  |  | 26000 nM |  |  |
| Cc1c2c(cc[n+]1Cc1ccccc1)c1ccc(OCc3ccccc3)cc1n2Cc1ccccc1.[Br-] |  |  |  |  | 72.5 µg/mL |  |  |  |
| Cc1c2c(cc[n+]1Cc1ccccc1F)c1ccc(OCC3CCCCC3)cc1n2CC1CCCCC1 |  |  |  |  |  | 300 nM |  |  |
| CCCOc1ccc2c3cc[n+](CCC(C)C)c(C)c3n(CCC)c2c1.[Br-] | 22000 nM | 3000 nM | 4000 nM | 2000 nM | 196 µg/mL |  | 1000 nM |  |
| CCCn1c2cc(OCCC(C)C)ccc2c2cc[n+](CCC)c(C)c21.[Br-] | 600 nM | 900 nM | 1200 nM | 300 nM | 185 µg/mL |  | 40 nM |  |
| Cc1c2c(cc[n+]1CCC(C)C)c1ccc(OCCC(C)C)cc1n2CCC(C)C |  |  |  |  |  | 300 nM |  |  |
| CCCn1c2cc(OCc3ccccc3)ccc2c2cc[n+](CC(C)C)c(C)c21.[Br-] | 1000 nM | 600 nM | 3800 nM | 800 nM | 207 µg/mL |  | 400 nM |  |
| CCCn1c2cc(OCc3ccccc3)ccc2c2cc[n+](CCC(C)C)c(C)c21.[Br-] | 2000 nM | 1000 nM | 1500 nM | 300 nM | 164 µg/mL | 1000 nM | 300 nM | IC50 [8]: 1000 nM; IC50 [9]: 1000 nM |
| CCCn1c2cc(OCc3ccccc3)ccc2c2cc[n+](Cc3ccccc3F)c(C)c21 |  |  |  |  |  | 500 nM |  |  |
| Cc1c2c(cc[n+]1CCO)c1ccc(OCCO)cc1n2CCO.[Br-] | > 100000 nM | 51000 nM |  | 51000 nM | > 206 µg/mL |  | > 100000 nM |  |
